From PubChem
A selection: hits, their analogues and other compounds. The true share with any hit is near 9.6%.
BaF3 tox = reduces parental Ba/F3 cell viability, JAK2V617F counter-screen | AID 1486 | inhibition, % at 5.6 µM | 220,000 tested, 1.1% active | CellTiter-Glo ATP luminescence;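 active = inhibition above a per-campaign cutoff, the mean inhibition of all tested compounds plus 3 SD, cut at about 27% in these data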;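 note: 0% = DMSO wells and 100% = JAK Inhibitor I control wells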
MT stabilizer = microtubule stabilizers in HeLa cells; HeLa tubulin immunostaining HCS, 24 h; share of cells brighter than vehicle mean+2SD; 200,000 tested, 0.83% active; AID 2205; % tubulin-high responders, % at 10 µM;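 active = plate Z-score above 3 for both tubulin-high and condensed-nucleus cell shares, with cell loss under 80%, at 10 µM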;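 note: anti alpha tubulin signal scored within the nucleus-defined area of each cell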
L major viab = reduces viability of Leishmania major promastigotes. resazurin fluorescence viability. inhibition, % at 10 µM. 200,000 tested, 9% active; in the data active = inhibition above about 50%;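 note: promastigotes grown with compound for 44 hours at 28 °C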
bCat nuc transl = beta-catenin nuclear translocation modulation | HeLa beta-catenin nuclear translocation, immunofluorescence imaging | nuclear translocation activity, % at 5 µM | 190,000 tested, 0.3% active | AID 1665;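 active = nuclear translocation activity above 50% at 5 µM, with a well cell count of 50 or more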;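 note: per-cell ratio of nuclear to cytoplasmic median beta-catenin stain intensity; plate controls were DMSO negative control for no effect and GSK-3 inhibitor IX positive control for full effect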
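System: HeLa cells, endogenous beta-catenin; compound dosing: 5 µM primary single dose, 0.1% DMSO, 0.02–20 µM confirmation series; incubation: 24 h compound exposure at 37°C, 5% CO2; signal: beta-catenin immunofluorescence imaging with DAPI; evaluation: % activation, nuclear-to-cytoplasmic median beta-catenin signal ratio per cell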
Ba/F3 V617F tox = lowers viability of Ba/F3 cells expressing EpoR and JAK2V617F; ATP luminescence; inhibition, % at 5.6 µM; 220,000 tested, 1.1% active; AID 1446;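 active = inhibition above the campaign mean plus 3 SD over all tested compounds, cut at about 24% in these data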;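 note: cytokine-independent growth of Ba/F3 cells driven by EpoR plus mutant JAK2; 0% = DMSO-treated cells and 100% = JAK inhibitor I control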
APP transl inh = APP translation inhibition; inhibition, % at 2 µM; 190,000 tested, 0.82% active; SH-SY5Y APP 5'UTR-luciferase reporter, luminescence;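 active = inhibition above a set limit, derived from the sample mean plus 3 SD, cut at about 45% in these data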
L major 1uM = L. major promastigote growth inhibition, 1 uM repeat; shares compounds with L major viab; 1,100 tested, 13% active; inhibition, % at 1 µM; resazurin fluorescence, 48 h;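 active = inhibition above about 50% in both repeat tests, limit read from the data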
Starred values were filed as active, the others as inactive; x = not tested or not shown.

SMILES	BaF3 tox	MT stabilizer	L major viab	bCat nuc transl	Ba/F3 V617F tox	APP transl inh	L major 1uM
Cn1nnnc1SCC(=O)N1c2ccccc2CCc2ccccc21	0.8	4.3	-1.8	x	-1.9	-12.7	x
CCOC(=O)c1nnn(-c2nonc2N)c1COc1c(C=O)cccc1OC	4.3	4.4	98.0*	-4.1	3.0	-5.1	-1.4
CN(C)c1nc(-c2ccccn2)nnc1-c1ccccc1	6.6	2.7	100.3*	x	3.6	30.1	73.8*
Cc1nnc(SCC(=O)NC2CCCc3ccccc32)n1-c1ccccc1 (configuration not stated)	1.5	4.1	-1.7	x	0.8	-8.0	x
O=C(CCc1[nH]c2ccccc2c1Sc1ccccc1)NCCO	5.6	2.1	-1.6	3.9	-1.2	0.2	x
O=[N+]([O-])c1ccccc1S(=O)(=O)Oc1ccc(C(=S)N2CCOCC2)cc1	5.0	1.7	81.3*	0.5	-1.1	-5.5	-21.5
O=S(=O)(c1ccc(-c2csc(-c3cccnc3)n2)cc1)N1CCCCC1	2.1	4.0	78.3*	1.1	-1.1	-0.4	39.5
c1ccc(C(Cc2nc(-c3ccncc3)no2)c2ccccc2)cc1	6.0	2.6	69.8*	x	-0.5	1.4	11.0
Cc1nn(Cc2ccc(Cl)cc2)c(=O)n1N(C)c1ncc(C(F)(F)F)cc1Cl	3.4	1.5	93.6*	-0.9	-1.0	4.7	-17.0
COc1cccc(CN(Cc2ccccc2F)S(=O)(=O)c2ccc(S(=O)(=O)NCc3ccccc3)cc2)c1	6.2	2.2	14.7	0.3	-0.1	-1.4	x
CC(C)(C)c1ccc2c(c1)OC(C(=O)N/N=C/c1ccc([N+](=O)[O-])o1)CO2 (configuration not stated)	-0.7	x	x	-0.2	-8.8	x	x
CC1=Nc2cccc3cccc(c23)N1	4.2	3.6	99.8*	1.5	-4.2	-9.8	-8.8
CCOC(=O)c1c2c(n(C)c1C)C(=O)C(=O)c1ccc(Br)cc1-2	-1.9	23.7	100.0*	x	-2.7	-5.3	97.9*
CC(=O)OC1COC(N2CCc3cc(Br)c([N+](=O)[O-])cc32)C(OC(C)=O)C1OC(C)=O (configuration not stated)	1.8	1.9	2.5	3.6	-1.3	5.2	x
On1onc2c3cc(-c4ccccc4)nc3ccc21	97.2*	1.7	100.4*	3.3	99.6*	60.8*	-22.3
Cc1ccc(S(=O)(=O)NCCCCCC(=O)Nc2c(C)n(C)n(-c3ccccc3)c2=O)cc1	1.9	4.2	4.6	4.1	3.6	-19.9	x
O=C(CCn1cnc2ncccc2c1=O)N1CCN(c2cccc(Cl)c2)CC1	-1.1	x	x	-2.1	-0.7	x	x
COc1ccc(-c2cc(Nc3ccccc3NC(=O)C(F)(F)F)n(CCC#N)n2)cc1	3.8	2.5	62.6*	-0.2	-0.5	3.8	-13.9
O=C(CN1C(=O)CC(c2ccco2)Sc2ccccc21)NC1CCCCC1 (configuration not stated)	0.7	2.2	-6.1	-5.0	-4.1	-3.8	x
CN(C)CCCN=c1cc(-c2ccccc2)oc2ccc(Cl)cc12	-1.2	2.9	100.5*	x	-3.0	-128.6	88.8*
O=C(Nc1nccs1)c1cc(-c2ccco2)nc2ccccc12	-1.5	2.7	6.2	-1.1	-4.8	9.2	x
CCn1cc(CNCc2cn(C)nc2-c2ccc(C3CCCCC3)cc2)cn1	5.3	3.7	94.9*	1.1	1.0	11.8	19.6
O=[N+]([O-])c1ccc(-n2cnc3ccccc32)c([N+](=O)[O-])c1	6.5	5.1	99.6*	0.6	1.9	9.1	21.8
Cc1cccc(-c2cc3c(N=O)c4ccccc4c-3n[nH]2)c1	4.6	2.7	64.3*	-1.3	1.0	-142.4	52.8*
COc1ccccc1CN1C[C@@H]2C[C@@H](c3cccc(C)n3)N3CCC[C@@]23C1=O	10.5	2.0	-3.6	-0.1	2.3	-22.7	x
SMILES	BaF3 tox	MT stabilizer	L major viab	bCat nuc transl	Ba/F3 V617F tox	APP transl inh	L major 1uM
CCc1ccc2c(c1)C1(SC(NC(C)=O)=NN1C(C)=O)C(=O)N2CC (configuration not stated)	0.1	4.4	4.9	0.0	-1.4	-1.9	x
Oc1cc(Cc2ccccc2)cnc1CN1CCCCC1	6.4	3.4	1.7	1.6	-0.2	-8.1	x
O=C(CSc1nc(-c2ccco2)cc(C(F)(F)F)n1)Nc1ccccc1C(F)(F)F	-1.9	2.0	3.7	1.6	-1.0	-7.6	x
CCN(CC)c1ccc(CN2CCCCCC2)cc1	6.0	1.5	89.8*	-2.3	-1.9	9.9	27.7
Cc1nn(C)cc1/C=N/NC(=O)Cn1cncn1	1.4	x	x	-0.8	0.7	x	x
CCOC(=O)C1CCCN(C(=O)CN2C(=O)c3ccccc3C2=O)C1 (configuration not stated)	0.1	5.2	-1.9	-1.2	1.8	-14.3	x
O=C(c1ccccc1)N1CCC(c2nc(-c3ccc(S(=O)(=O)N4CCOCC4)cc3)no2)CC1	9.0	2.0	-1.4	-1.1	4.0	-13.3	x
CCCOC(=O)c1c(-c2ccc(C)cc2C)csc1NC(=O)C1C2CCC(O2)C1C(=O)O (configuration not stated)	0.6	1.7	-3.1	-2.3	-4.1	8.7	x
COC(=O)C1=C(N)Oc2cc(C)n(CC3CCCO3)c(=O)c2C1c1ccccc1OC (configuration not stated)	3.5	0.7	-10.1	0.1	0.4	0.3	x
O=Nc1c2cc(-c3ccccc3)[nH]nc-2c2ccccc12	10.1	1.9	65.0*	1.7	11.3	-100.9	53.9*
O=C(C1=C[C@H](c2ccc(Br)cc2)C[C@H](OCCCCO)O1)N1CCN(Cc2ccc3c(c2)OCO3)CC1	4.3	2.4	84.0*	-0.1	-0.8	-0.5	-12.3
Cc1cccc(OCCn2c(NC(=O)c3ccco3)nc3ccccc32)c1	5.5	3.8	96.7*	x	3.8	-6.3	87.2*
CCC(CC)C1=NN2C(=N)/C(=C\c3cc(C)n(-c4cccc(C)c4)c3C)C(=O)N=C2S1	5.4	2.8	43.6	-0.4	-1.4	13.8	x
CCCCC(CC)C(=O)NCC(C)NC(=O)C(CC)CCCC (configuration not stated)	5.6	4.9	61.4*	x	-1.5	-15.4	-9.3
COc1cc(CNCc2cccs2)ccc1OCc1ccccc1	2.0	2.3	99.3*	4.1	-0.2	-4.6	92.4*
COC(=O)c1sccc1S(=O)(=O)Nc1ccc(N2CCCCC2)cc1	-0.7	x	x	0.0	-0.3	x	x
Cn1c(=O)[nH]c(=O)c2c1nc(CN1CCN(c3cccc(Cl)c3)CC1)n2CCCc1ccccc1	1.4	4.0	-3.2	1.3	-3.6	-16.7	x
Cc1ccccc1-c1nnn(CC(=O)Nc2cccc(S(N)(=O)=O)c2)n1	2.2	1.0	-3.9	-3.6	-3.5	-4.4	x
CC(=O)c1c(N2CCN(c3cccc(Cl)c3)CC2)nc(=S)n(-c2ccccc2)c1C	0.8	2.9	91.0*	0.2	2.4	-7.0	-8.7
O=[N+]([O-])c1ccc2c(c1)c(-c1ccccc1)nc1nncn12	6.0	3.9	56.2*	0.2	2.1	1.5	-15.4
CCCNC(=O)C1CC(c2ccc(C(F)(F)F)cc2)=NO1 (configuration not stated)	x	x	x	-0.4	x	x	x
